Inhibition of growth data for 21 compounds are collected here from ChEMBL document CHEMBL1944511, “Bakuchiol derivatives as novel and potent cytotoxic agents: a report” (Eur J Med Chem, 2012).

Format in all cases: functional
In test [1] the test system is MCF7. Kind of test: Growth inhibition of human MCF7 cells at 50 uM after 48 hrs by sulpharhodamine B assay. As to conditions: MCF7, 48 h, read-out: GI. The method in brief: (§1)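 This is the SRB protein-stain assay on adherent cells in RPMI-1640/MEM with 10% FCS. Each compound in DMSO (vehicle <0.2%) was applied at a single fixed concentration for 48 h. Cells were fixed with TCA and stained with SRB, and the dye was solubilised in Tris and read at 570/620 nm. Percent growth inhibition is relative to vehicle-treated controls, reported as mean ± SD of three experiments run in triplicate.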

The subject of test [2] is THP-1. Kind of test: Growth inhibition of human THP1 cells at 50 uM after 48 hrs by sulpharhodamine B assay. As to conditions: THP-1, 48 h, read-out: GI. The essentials:
(§2)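 Cells grown in RPMI-1640/MEM with 10% FCS, penicillin/streptomycin, 37 °C, 5% CO2. Seeded in 96-well plates, allowed to adhere overnight, then exposed 48 h to analogs in DMSO (vehicle <0.2% in controls). TCA-fixed, stained with 0.4% SRB in 1% acetic acid, dye solubilized in 10 mM Tris base, OD 570 nm (ref 620 nm). Mean ± SD of three experiments run in triplicate.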

Test [3] relates to HeLa. Kind of test: Growth inhibition of human HeLa cells at 50 uM after 48 hrs by sulpharhodamine B assay. As to conditions: read-out: GI. The essentials:
as §1

The subject of test [4] is IMR-32. Nature of the test: Growth inhibition of human IMR32 cells at 50 uM after 48 hrs by sulpharhodamine B assay. As to conditions: IMR-32, 48 h, read-out: GI. The method in brief:
as §1

The subject of test [5] is PC-3. Nature of the test: Growth inhibition of human PC3 cells at 50 uM after 48 hrs by sulpharhodamine B assay. Particulars: PC-3, 48 h, read-out: GI. The essentials: as §2
For test [6], the system named is A549. Kind of test: Growth inhibition of human A549 cells at 50 uM after 48 hrs by sulpharhodamine B assay. Particulars: A549, 48 h, read-out: GI. The method in brief:
as §1

For test [7], the system named is OVCAR-5. Nature of the test: Growth inhibition of human OVCAR5 cells at 50 uM after 48 hrs by sulpharhodamine B assay. Particulars: OVCAR-5, 48 h, read-out: GI. The method in brief: as §1

Structures are written as SMILES.

On to `C=C[C@@](C)(/C=C/c1ccc(OC(=O)CCCC)cc1)CCC=C(C)C`, for which the inhibition of growth at 50 µM in test [1] worked out at 25%; in test [2] it was 15%; in test [3], 23%; in test [4], 21%; in test [5], 42%; in test [6] it was 38%. Moreover, in test [7], the inhibition of growth at 50 µM stood at 3%.
Turning to `COc1ccc(/C=C/[C@@](C)(/C=C/c2ccc(O)cc2)CCC=C(C)C)cc1C=O`, the inhibition of growth at 50 µM in test [1] stood at 36%; in test [2], 45%; in test [3] it was 31%; in test [4], 35%; in test [5], 34%; in test [6] it was 32%. In addition, the inhibition of growth at 50 µM in test [7] stood at 33%.
As for `C=C[C@@](C)(/C=C/c1ccc(O)cc1)CC/C=C(/C)C=O`, the inhibition of growth at 50 µM in test [1] was 12%; in test [2], 54%; in test [3], 40%; in test [4], 53%; in test [5], 51%; in test [6], 35%. The inhibition of growth at 50 µM in test [7] is 22%.
Consider `C=C[C@@](C)(/C=C/c1ccc(OC(=O)CCC)cc1)CCC=C(C)C`, for which the inhibition of growth at 50 µM was found to be 20% in test [1]; 54% in test [2]; 36% in test [3]; 54% in test [4]; 38% in test [5]; 50% in test [6]. The inhibition of growth at 50 µM in test [7] is 41%.
For `C=C[C@@](C)(/C=C/c1ccc(OC(=O)CC)cc1)CCC=C(C)C`, the inhibition of growth at 50 µM in test [1] came to 23%; in test [2] it was 60%; in test [3] it was 48%; in test [4], 63%; in test [5], 54%; in test [6], 42%. For the same compound, the inhibition of growth at 50 µM in test [7] came out at 52%.
As to `C=C[C@@](C)(/C=C/c1ccc(O)c(N)c1)CCC=C(C)C`, the inhibition of growth at 50 µM in test [1] came to 17%; in test [2], 48%; in test [3], 48%; in test [4], 39%; in test [5] it was 28%; in test [6], 41%. Also, the inhibition of growth at 50 µM in test [7] turned out to be 33%.
For `COc1ccc(/C=C/[C@@](C)(/C=C/c2ccc(O)cc2)CCC=C(C)C)cc1CO`, the inhibition of growth at 50 µM in test [1] was 42%; in test [2] it was 58%; in test [3], 36%; in test [4] it was 34%; in test [5] it was 39%; in test [6], 41%. In addition, in test [7], the inhibition of growth at 50 µM was found to be 38%.
Regarding `COc1ccccc1/C=C/[C@@](C)(/C=C/c1ccc(O)cc1)CCC=C(C)C`, the inhibition of growth at 50 µM in test [1] was found to be 42%; in test [2], 62%; in test [3] it was 50%; in test [4], 68%; in test [5] it was 46%; in test [6], 10%. The inhibition of growth at 50 µM in test [7] is 38%.
`CC(C)=CCC[C@](C)(/C=C/c1ccc(O)cc1)/C=C/c1ccc(F)cc1`: the inhibition of growth at 50 µM in test [1] is 28%; in test [2], 60%; in test [3] it was 43%; in test [4], 37%; in test [5], 33%; in test [6], 31%. In test [7], the inhibition of growth at 50 µM was 29%.
Consider `CC[C@](C)(CCCC(C)C)CCc1ccc(O)cc1`, for which the inhibition of growth at 50 µM worked out at 46% in test [1]; 58% in test [2]; 42% in test [3]; 53% in test [4]; 40% in test [5]; 49% in test [6]. In test [7], the inhibition of growth at 50 µM came out at 43%.
Take `C=C[C@@](C)(/C=C/c1ccc(OC(=O)CCCCC)cc1)CCC=C(C)C`: the inhibition of growth at 50 µM was determined as 18% in test [1]; 54% in test [2]; 50% in test [3]; 19% in test [4]; 28% in test [5]; 58% in test [6]. The inhibition of growth at 50 µM in test [7] came out at 13%.
For the compound `CC[C@](C)(CCCC(C)C)CCc1ccc(O)c(I)c1`, the inhibition of growth at 50 µM was 40% in test [1]; 58% in test [2]; 43% in test [3]; 21% in test [4]; 8% in test [5]; 12% in test [6]. Moreover, the inhibition of growth at 50 µM in test [7] amounted to 11%.
As for `C=C[C@@](C)(/C=C/c1ccc(OC(=O)CCCCCCC)cc1)CCC=C(C)C`, the inhibition of growth at 50 µM in test [1] came out at 12%; in test [2], 62%; in test [3] it was 53%; in test [4] it was 51%; in test [5], 22%; in test [6], 15%. Moreover, the inhibition of growth at 50 µM in test [7] amounted to 42%.
Take `COc1ccc(/C=C/[C@@](C)(/C=C/c2ccc(O)cc2)CCC=C(C)C)cc1`: the inhibition of growth at 50 µM in test [1] is 55%; in test [2] it was 52%; in test [3], 20%; in test [4], 6%; in test [5], 50%; in test [6], 40%. The inhibition of growth at 50 µM in test [7] is 20%.
For `CC[C@](C)(CCCC(C)C)CCc1cc(Br)c(O)c(Br)c1`, the inhibition of growth at 50 µM in test [1] was 42%; in test [2] it was 51%; in test [3], 42%; in test [4], 21%; in test [5], 50%; in test [6], 40%. Besides, the inhibition of growth at 50 µM in test [7] came to 8%.
With `CCCOc1ccc(/C=C/[C@@](C)(/C=C/c2ccc(O)cc2)CCC=C(C)C)cc1Cl`, the inhibition of growth at 50 µM in test [1] is 47%; in test [2], 20%; in test [3], 4%; in test [4] it was 8%; in test [5], 7%; in test [6], 5%. For the same compound, the inhibition of growth at 50 µM in test [7] was 12%.
In the case of `COc1ccc(/C=C/C(C)(/C=C/c2ccc(OC)cc2)CCC=C(C)C)cc1`, the inhibition of growth at 50 µM in test [1] came out at 13%; in test [2], 62%; in test [3] it was 11%; in test [4] it was 27%; in test [5], 29%; in test [6], 15%. In test [7], the inhibition of growth at 50 µM amounted to 25%.
Regarding `C=C[C@@](C)(/C=C/c1ccc(OC(=O)CCCCCCCCCCCCCCC)cc1)CCC=C(C)C`, the inhibition of growth at 50 µM in test [1] was determined as 24%; in test [2] it was 62%; in test [3], 51%; in test [4], 54%; in test [5] it was 62%; in test [6] it was 61%. Further, the inhibition of growth at 50 µM in test [7] was found to be 64%.
On to `CC(C)=CCCC(C)(/C=C/c1ccc(O)cc1)/C=C/c1ccc(O)cc1`, for which the inhibition of growth at 50 µM in test [1] was found to be 31%; in test [2], 66%; in test [3], 32%; in test [4], 30%; in test [5], 32%; in test [6], 33%. For the same compound, the inhibition of growth at 50 µM in test [7] turned out to be 33%.
For the compound `C=C[C@@](C)(/C=C/c1ccc(O)c([N+](=O)[O-])c1)CCC=C(C)C`, the inhibition of growth at 50 µM turned out to be 49% in test [1]; 55% in test [2]; 49% in test [3]; 50% in test [4]; 52% in test [5]; 52% in test [6]. Further, the inhibition of growth at 50 µM in test [7] was 55%.
In the case of `C=C[C@@](C)(/C=C/c1ccc(O)cc1)CCC1OC1(C)C` (some centres not stated), the inhibition of growth at 50 µM in test [1] is 33%; in test [2], 52%; in test [3], 32%; in test [4] it was 59%; in test [5] it was 46%; in test [6], 44%. Also, in test [7], the inhibition of growth at 50 µM came to 12%.
